Results as given in ChEMBL document CHEMBL1144747, “(Phenylpiperazinyl-butyl)oxindoles as selective 5-HT7 receptor antagonists” (J Med Chem, 2008).

How the values were obtained:
[1] = molecular target: 5-hydroxytryptamine receptor 6 (Homo sapiens, UniProt P50406); assay: Inhibition of 5HT6 receptor
[2] = molecular target: T1, 5-hydroxytryptamine receptor 1A (Rattus norvegicus, UniProt P19327); assay: Inhibition of 5HT1A receptor in rat frontal cortex membrane; assay type: cell membranes
T1 sequence (P19327 whole entry): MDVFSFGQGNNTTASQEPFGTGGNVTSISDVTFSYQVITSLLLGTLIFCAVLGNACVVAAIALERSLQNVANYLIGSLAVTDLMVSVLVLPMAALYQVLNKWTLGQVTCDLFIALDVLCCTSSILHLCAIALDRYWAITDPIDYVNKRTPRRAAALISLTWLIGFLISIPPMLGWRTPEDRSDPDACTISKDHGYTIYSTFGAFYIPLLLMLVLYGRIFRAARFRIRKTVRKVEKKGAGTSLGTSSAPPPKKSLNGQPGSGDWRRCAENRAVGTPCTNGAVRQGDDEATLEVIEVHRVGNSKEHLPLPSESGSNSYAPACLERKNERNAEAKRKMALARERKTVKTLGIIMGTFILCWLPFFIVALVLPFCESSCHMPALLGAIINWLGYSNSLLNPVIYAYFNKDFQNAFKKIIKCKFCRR
Method in brief: (§1)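 Rat tissue homogenized in 50 mM Tris-HCl pH 7.7, washed by repeated 40000g spins with a 10 min 37 °C incubation. Buffer: Tris-HCl, 6.66 mM CaCl2, 16.66 µM pargyline, 0.166% ascorbate. Labelled with 1.5 nM [3H]8-OH-DPAT, 45 min at 25 °C; nonspecific with 10 µM 5-HT. GF/B filtration, then scintillation counting; percent inhibition.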

[3] = molecular target: T2, 5-hydroxytryptamine receptor 1A (Rattus norvegicus) (UniProt P19327); assay: Displacement of [3H]8-OH-DPAT from 5HT1A receptor in rat frontal cortex membrane at 10 nM; assay type: cell membranes; method in brief: as §1
T2 sequence (whole entry): T1 sequence (P19327 whole entry)

D(1A) dopamine receptor = D(1A) dopamine receptor (Homo sapiens, UniProt P21728); assay: Inhibition of dopamine D1 receptor
Chain of D(1A) dopamine receptor (P21728 whole entry): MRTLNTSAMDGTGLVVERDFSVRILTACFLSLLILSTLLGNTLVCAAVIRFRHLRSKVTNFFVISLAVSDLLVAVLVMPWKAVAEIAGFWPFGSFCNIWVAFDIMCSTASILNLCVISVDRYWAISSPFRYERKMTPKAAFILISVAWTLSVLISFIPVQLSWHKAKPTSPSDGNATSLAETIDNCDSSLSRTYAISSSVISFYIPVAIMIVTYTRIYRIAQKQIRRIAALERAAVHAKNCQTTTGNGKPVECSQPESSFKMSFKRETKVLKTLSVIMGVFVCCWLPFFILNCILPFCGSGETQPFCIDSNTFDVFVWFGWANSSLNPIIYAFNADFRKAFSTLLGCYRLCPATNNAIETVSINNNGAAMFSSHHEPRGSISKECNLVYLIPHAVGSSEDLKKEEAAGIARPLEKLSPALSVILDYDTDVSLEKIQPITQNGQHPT

[4] = molecular target: T2, 5-hydroxytryptamine receptor 1A (Rattus norvegicus); assay: Displacement of [3H]8-OH-DPAT from 5HT1A receptor in rat frontal cortex membrane at 0.1 uM; assay type: cell membranes; method in brief: as §1
[5] = molecular target: T3, Alpha-1A adrenergic receptor (Homo sapiens, UniProt P35348); assay: Inhibition of adrenergic alpha-1 receptor
T3 sequence (P35348 whole entry): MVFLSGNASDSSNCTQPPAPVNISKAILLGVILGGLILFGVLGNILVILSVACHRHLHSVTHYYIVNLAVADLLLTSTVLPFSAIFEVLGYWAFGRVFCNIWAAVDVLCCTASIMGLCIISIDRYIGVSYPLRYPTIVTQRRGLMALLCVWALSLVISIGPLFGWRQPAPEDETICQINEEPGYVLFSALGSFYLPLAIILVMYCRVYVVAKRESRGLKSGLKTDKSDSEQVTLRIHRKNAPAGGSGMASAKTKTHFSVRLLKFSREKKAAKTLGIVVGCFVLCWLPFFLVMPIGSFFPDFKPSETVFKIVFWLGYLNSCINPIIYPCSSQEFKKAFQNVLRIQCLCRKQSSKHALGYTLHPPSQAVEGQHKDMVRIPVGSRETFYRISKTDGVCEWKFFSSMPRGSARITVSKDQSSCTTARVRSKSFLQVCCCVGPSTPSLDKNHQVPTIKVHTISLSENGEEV

[6] = molecular target: T4, 5-hydroxytryptamine receptor 2C (Homo sapiens, UniProt P28335); assay: Inhibition of 5HT2C receptor
T4 sequence (P28335 whole entry): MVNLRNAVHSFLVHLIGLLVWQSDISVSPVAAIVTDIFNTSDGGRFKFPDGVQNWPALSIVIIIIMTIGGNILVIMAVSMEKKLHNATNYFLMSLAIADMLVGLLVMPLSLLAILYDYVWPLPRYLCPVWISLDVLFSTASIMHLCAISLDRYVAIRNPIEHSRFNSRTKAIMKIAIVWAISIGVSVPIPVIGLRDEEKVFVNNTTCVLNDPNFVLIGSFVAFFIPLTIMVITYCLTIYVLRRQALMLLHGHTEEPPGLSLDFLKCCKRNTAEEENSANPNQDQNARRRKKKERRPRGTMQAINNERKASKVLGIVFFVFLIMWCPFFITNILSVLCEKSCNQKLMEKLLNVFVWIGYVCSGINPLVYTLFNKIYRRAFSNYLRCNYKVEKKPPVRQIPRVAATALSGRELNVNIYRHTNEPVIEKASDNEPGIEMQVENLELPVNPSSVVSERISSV

[7] = molecular target: T5, 5-hydroxytryptamine receptor 7 (Homo sapiens, UniProt P34969); assay: Displacement of [3H]LSD from human recombinant 5HT7 receptor expressed in CHO cells; assay type: cell-based; conditions: read-out: Ki
T5 sequence (P34969 whole entry): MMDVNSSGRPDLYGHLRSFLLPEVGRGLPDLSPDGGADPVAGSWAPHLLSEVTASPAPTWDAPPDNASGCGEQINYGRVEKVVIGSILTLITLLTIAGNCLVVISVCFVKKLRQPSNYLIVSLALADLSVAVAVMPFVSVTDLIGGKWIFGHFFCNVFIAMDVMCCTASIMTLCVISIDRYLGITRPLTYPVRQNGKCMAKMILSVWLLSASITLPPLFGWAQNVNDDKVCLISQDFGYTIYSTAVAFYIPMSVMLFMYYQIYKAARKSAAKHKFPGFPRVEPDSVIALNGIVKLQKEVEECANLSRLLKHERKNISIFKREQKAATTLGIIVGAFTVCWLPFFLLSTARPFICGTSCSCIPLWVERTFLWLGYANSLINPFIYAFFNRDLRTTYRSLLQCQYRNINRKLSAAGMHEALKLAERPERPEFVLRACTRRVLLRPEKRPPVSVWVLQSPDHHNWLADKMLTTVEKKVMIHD
Method in brief: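 Cloned human 5-HT7 receptor from CHO cells, labelled with [3H]LSD; nonspecific binding with 25 µM clozapine. Stopped by filtration on PEI-soaked GF/C filters, then scintillation counting. Ki from two displacement curves of nine concentrations each, run in triplicate.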

D(2) dopamine receptor = D(2) dopamine receptor (Homo sapiens, UniProt P14416); assay: Inhibition of dopamine D2 receptor
Chain of D(2) dopamine receptor (P14416 whole entry): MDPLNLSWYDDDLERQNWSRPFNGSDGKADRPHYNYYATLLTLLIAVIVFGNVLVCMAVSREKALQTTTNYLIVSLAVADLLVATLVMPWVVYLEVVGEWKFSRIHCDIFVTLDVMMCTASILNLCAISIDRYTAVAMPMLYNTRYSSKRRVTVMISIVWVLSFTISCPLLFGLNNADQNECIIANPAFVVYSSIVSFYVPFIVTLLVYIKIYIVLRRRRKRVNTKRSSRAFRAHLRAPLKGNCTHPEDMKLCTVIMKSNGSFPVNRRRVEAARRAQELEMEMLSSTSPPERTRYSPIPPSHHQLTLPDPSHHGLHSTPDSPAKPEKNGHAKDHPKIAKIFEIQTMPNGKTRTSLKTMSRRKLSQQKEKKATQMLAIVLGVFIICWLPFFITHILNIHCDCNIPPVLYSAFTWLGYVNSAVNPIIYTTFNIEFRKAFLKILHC

Rattus norvegicus = assay: Anxiolytic activity in ip dosed Wistar rat assessed as number of punished licks for 5 mins by conflict drinking test; assay type: functional; conditions: read-out: MED
Method in brief: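 Modified Vogel test in male Wistar rats, 160–180 g, water-deprived 48 h and fasted 24 h. Dosed ip 30 min before test. After a 30 s free-drinking period, 600 µA, 0.6 s shocks came through the spout every 20 licks over 5 min. Punished licks counted; minimal effective dose reported.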

[8] = molecular target: T5, 5-hydroxytryptamine receptor 7; assay: Antagonist activity at human 5HT7A receptor expressed in CHO cells assessed as inhibition of […]-induced cAMP elevation at 10 nM administered before […] challenge; assay type: functional, cell-based; parameters: scale not given: the % may be the effect or the level left
Method in brief: (§2)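 CHO cells stably expressing human 5-HT7A, cultured in F12:DMEM with 5% FCS, seeded 24 h ahead. Compounds from 1 mM DMSO stock (final DMSO 0.1%) preincubated 10 min, then 20 min with 10 nM 5-CT at 37 °C. Cells lysed, cAMP by EIA, normalized to BCA protein. The 5-CT-induced level is taken as 100%; six independent experiments.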

[9] = molecular target: T5, 5-hydroxytryptamine receptor 7; assay: Antagonist activity at human 5HT7A receptor expressed in CHO cells assessed as inhibition of […]-induced cAMP elevation at 1 uM; assay type: functional, cell-based; parameters: scale not given: the % may be the effect or the level left; method in brief: as §2
[10] = molecular target: 5-hydroxytryptamine receptor 2A (Homo sapiens, UniProt P28223); assay: Inhibition of 5HT2A receptor
Chain of 5-hydroxytryptamine receptor 2A (P28223 whole entry): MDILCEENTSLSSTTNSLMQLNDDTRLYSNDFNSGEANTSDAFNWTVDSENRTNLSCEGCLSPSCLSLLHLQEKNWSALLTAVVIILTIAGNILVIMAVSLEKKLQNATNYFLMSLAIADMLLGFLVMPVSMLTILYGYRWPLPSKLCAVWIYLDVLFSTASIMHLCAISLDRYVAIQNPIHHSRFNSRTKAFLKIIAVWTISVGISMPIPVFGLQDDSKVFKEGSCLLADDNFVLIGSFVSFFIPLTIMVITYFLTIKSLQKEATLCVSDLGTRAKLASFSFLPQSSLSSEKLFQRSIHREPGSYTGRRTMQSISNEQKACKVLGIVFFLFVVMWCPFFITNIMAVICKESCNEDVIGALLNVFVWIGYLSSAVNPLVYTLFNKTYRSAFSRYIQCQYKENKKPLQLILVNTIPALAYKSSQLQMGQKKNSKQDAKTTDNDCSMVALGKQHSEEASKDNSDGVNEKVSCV

Mus musculus = assay: Anxiolytic activity in ip dosed NMRI mouse assessed as behavioral activity for 5 mins by light dark assay; assay type: functional; conditions: read-out: MED
Method in brief: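 Male NMRI mice, 25–33 g, kept in a dark room and dosed ip 30 min before test, then placed in the centre of the lit area. Over 5 min, time in each area, transitions, and horizontal and vertical activity were recorded. Minimal effective dose by one-way ANOVA with Duncan's test.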

[11] = Oral bioavailability in rat; assay type: ADME, organism-based; conditions: in vivo

Chain of 5-hydroxytryptamine receptor 6 (P50406 whole entry): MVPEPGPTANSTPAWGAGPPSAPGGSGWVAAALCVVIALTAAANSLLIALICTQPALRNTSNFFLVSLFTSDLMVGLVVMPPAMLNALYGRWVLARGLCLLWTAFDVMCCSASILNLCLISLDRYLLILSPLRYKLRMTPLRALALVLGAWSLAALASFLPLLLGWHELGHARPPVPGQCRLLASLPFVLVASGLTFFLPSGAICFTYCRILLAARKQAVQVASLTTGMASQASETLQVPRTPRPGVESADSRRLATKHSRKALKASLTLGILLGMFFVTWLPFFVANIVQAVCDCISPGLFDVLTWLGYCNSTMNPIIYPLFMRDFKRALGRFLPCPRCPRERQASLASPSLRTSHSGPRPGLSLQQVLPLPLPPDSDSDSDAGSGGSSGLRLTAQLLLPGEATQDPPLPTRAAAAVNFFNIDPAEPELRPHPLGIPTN

| Ki [1] [nM] | Ki [2] [nM] | Activity [3] [%] | Ki (D(1A) dopamine receptor) [nM] | Activity [4] [%] | Ki [5] [nM] | Ki [6] [nM] | Ki [7] [nM] | Ki (D(2) dopamine receptor) [nM] | Activity [8] [%] | Activity [9] [%] | Ki [10] [nM] | Structure (SMILES) | minimal effective dose (Rattus norvegicus) [mg/kg] | minimal effective dose (Mus musculus) [mg/kg] | bioavailability [11] [%] |
| --- | --- | --- | --- | --- | --- | --- | --- | --- | --- | --- | --- | --- | --- | --- | --- |
| 1800 | 150 | 5 | 1900 | 33 | 20 | 1500 | 44 | 330 | 40 | > 95 | 55 | O=C1Nc2ccc(F)cc2C1CCCCN1CCN(c2ccccc2)CC1 (stereo not given) | < 10 | – | – |
| 580 | 1800 | – | 2400 | 10 | 42 | 690 | 7 | 960 | 80 | > 95 | 17.5 | O=C1Nc2ccccc2C1CCCCN1CCN(c2ccc(Cl)cc2)CC1 (stereo not given) | < 2.5 | < 1 | – |
| – | – | – | – | – | – | – | – | – | – | – | – | O=C1Nc2ccc(Cl)c3c2C1(CCCCN1CC=C(c2ccc(Cl)cc2)CC1)CCC3 (stereo not given) | – | – | 18 |
| 187 | 1610 | 0 | 3360 | 9 | 71.3 | 358 | 0.79 | 950 | – | > 95 | 19.4 | CCC1(CCCCN2CCN(c3ccc(Cl)cc3)CC2)C(=O)Nc2cc(F)ccc21 (stereo not given) | > 20 | > 10 | – |
